Experimental data from PubChem BioAssay.
Results filed as inconclusive are left out.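 How the source made its calls, unless noted: active means RAM network inhibition above 8.4% in each of two replicates, 3 SD over the compound average; inconclusive means above 8.4% inhibition in only one replicate; inactive means 8.4% inhibition or less in each replicate.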

Experiments:
[1] = S. cerevisiae growth inhibition in permissive medium (OD615), pilot counter-assay for S. cerevisiae lifespan shortening project, permissive growth control (AID 705;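 active means growth inhibition above 25% in both replicates, a cutoff set 3 SD above the mean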); conditions: OD615, 24 h, at 10 µM, active compounds read high
Procedure, shortened: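 System: engineered DeaD yeast; Medium: permissive raffinose/galactose medium; Compound dosing: 10 µM single dose, 0.25% DMSO; Incubation: 4 h cell pre-growth, 24 h exposure at 30 °C; Technique: OD at 615 nm; Evaluation: growth inhibition from lowered OD615 after 24 h.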

[2] = S. cerevisiae growth inhibition in restrictive medium, OD615, pilot screen, restrictive growth control, yeast lifespan reduction project (AID 706;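 active means growth inhibition above a set limit, 3 SD over mean compound inhibition, in both replicates, cut at about 43% in these data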;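 further: modified DeaD lifespan yeast strain shifted to restrictive glucose medium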); conditions: OD615, 48 h, at 10 µM, active compounds read high
Procedure, shortened: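 Material: modified S. cerevisiae; buffer or medium: CSMM-D glucose medium; doses: one concentration, 10 µM final, 0.25% DMSO; incubation: 48 h compound exposure at 30 °C; detection: optical density at 615 nm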

[3] = doxorubicin toxicity protection in MRP-1 cells – H69AR cells, CellTiter-Glo, duplicate, MRP-1 activator project, pilot screen (AID 807;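 active means viability increase at or above a cutoff of the median across tested compounds plus 3 SD, cut at about 8.5% in these data, passing the limit was not always enough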;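 further: compound pretreatment 18-22 h then 72 h combined with doxorubicin; 0% = doxorubicin alone and 100% = vehicle without doxorubicin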); conditions: H69AR viability with doxorubicin, CellTiter-Glo luminescence; at 10 µM; active compounds read high
[4] = viability of HCT116 without oncogenic beta-catenin – human colon tumor cells, pilot screen (AID 823;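 active means cell viability at or below a set limit in both duplicate runs, the limit being the all-compound median minus 4 SD, cut at about 23% in these data, passing the limit was not always enough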;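 further: 0% = wells killed by 20 µM Hyamine and 100% = untreated DMSO cell wells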); conditions: HCT116 beta-catenin knockout viability, CellTiter-Glo, 60 h; at 10 µM; active compounds read low
[5] = viability of PTEN-null HCT116 cells – cell-based, HCT116 clonal line, CellTiter-Glo, pilot screen (AID 824;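 active means viability at or below 27.92% in each of two runs, the all-compound median minus 4 SD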;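 further: 0% = 20 µM Hyamine control and 100% = vehicle cell control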); conditions: HCT116 PTEN-deleted viability, 60 h, at 10 µM, active compounds read low
[6] = RAM pathway blockade in budding yeast – dse1pr::URA3 reporter, 5-FOA selection, pilot screen (AID 869;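 active means inhibition over a set limit, the all-compound mean plus 3 SD, in both replicate runs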;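 further: 0% = DMSO wells with no growth and 100% = 10 µM 1-NA-PP1 with full growth; RAM network block rescues cells from 5-FOA so hits raise OD615 growth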); conditions: S. cerevisiae dse1pr::URA3 5-FOA growth, OD615, 2 d; at 10 µM; active compounds read high; strain carries analog-sensitive mutant Cbk1 kinase
[7] = RAM signaling pathway blockade in yeast – S. cerevisiae, Pdr1DBD-CYC8 efflux-inhibited sensitized strain, primary screen (AID 1298);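 further: 0% = DMSO untreated cells without growth and 100% = 10 µM 1-NA-PP1 full growth; higher means more yeast growth rescued from 5-FOA killing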; conditions: S. cerevisiae cbk1-as DSE1-URA3 strain, 5-FOA growth OD615, 2 d; at 50 µM; active compounds read high

Cc1ccc(-n2ncc3c(=O)[nH]c(SCC(=O)N4CCCCC4)nc32)cc1
inactive: growth inhibition [1] -4.04% | growth inhibition [2] 2.2% | viability increase [3] -4.87% | viability [4] 94.6% | viability [5] 92.1% | inhibition [6] 1.27% | RAM network inhibition [7] 0.05%

CC(=O)Nc1ccc(-n2c(C)c(C(C)=O)c(C(C)=O)c2C)cc1
inactive: growth inhibition [1] -2.51% | growth inhibition [2] -2.06% | viability increase [3] -2.3% | viability [4] 102% | viability [5] 101% | inhibition [6] 0.515% | RAM network inhibition [7] 4.97%

Cc1ccc(NC(=O)C2C3C=CC4(CN(Cc5cccnc5)C(=O)C24)O3)cc1F (centres undefined)
inactive: growth inhibition [1] -0.35% | growth inhibition [2] -0.595% | viability increase [3] -1.71% | viability [4] 96.7% | viability [5] 97.2% | inhibition [6] 0.345% | RAM network inhibition [7] 9.57%

C=CCSC1=C(C#N)C(c2ccc(OCC)cc2)CC(=O)N1 (centres undefined)
inactive: growth inhibition [1] -11.9% | growth inhibition [2] 15.4% | viability increase [3] -1.8% | viability [4] 94.5% | viability [5] 88.2% | inhibition [6] 1.47% | RAM network inhibition [7] 4.8%

Cc1nnc(NC(=O)CCCCCN2C(=O)C3C4C=CC(C4)C3C2=O)s1 (centres undefined)
inactive: growth inhibition [1] -10.6% | growth inhibition [2] -1.29% | viability increase [3] 1.66% | viability [4] 96.7% | viability [5] 102% | inhibition [6] -0.595% | RAM network inhibition [7] 3.05%

CC1CCN(c2nc3c(c(=O)[nH]c(=O)n3C)n2Cc2ccccc2Cl)CC1
inactive: growth inhibition [1] -10.2% | growth inhibition [2] -20.9% | viability increase [3] -6.47% | viability [4] 87.6% | viability [5] 72% | inhibition [6] 2.75% | RAM network inhibition [7] 9.67%

CN(CCCC(=O)Nc1nccs1)S(=O)(=O)c1ccc(Cl)cc1
inactive: growth inhibition [1] -0.375% | growth inhibition [2] 0.355% | viability increase [3] -1.24% | viability [4] 110% | viability [5] 97.7% | inhibition [6] 1.51% | RAM network inhibition [7] 0.41%

O=S(=O)(NC1CCCCC1NCc1ccco1)c1ccccc1 (centres undefined)
inactive: growth inhibition [1] -9.75% | growth inhibition [2] -2.12% | viability increase [3] -4.92% | viability [4] 98% | viability [5] 92.6% | inhibition [6] 1.82% | RAM network inhibition [7] 6.55%

CCOc1ccc(C2C(C(=O)Nc3ccc(F)cc3)=C(C)Nc3nc(CCCO)nn32)cc1 (centres undefined)
inactive: growth inhibition [1] -12.5% | growth inhibition [2] 12.8% | viability increase [3] -0.6% | viability [4] 96.6% | viability [5] 91.5% | inhibition [6] 0.87% | RAM network inhibition [7] 1.21%

COc1ccc(C2C(C(=O)NCc3ccccn3)c3cc(OC)c(OC)cc3C(=O)N2C)cc1 (centres undefined)
inactive: growth inhibition [1] -3.48% | growth inhibition [2] 1.16% | viability increase [3] -4.5% | viability [4] 98% | viability [5] 95.9% | inhibition [6] -0.135% | RAM network inhibition [7] 5.92%

COc1ccc(-c2cn3c(C)c(C(=O)N4CCN(c5ccc(OC)cc5)CC4)sc3n2)cc1
inactive: growth inhibition [1] -5.73% | growth inhibition [2] -9.94% | viability increase [3] -1.79% | viability [4] 103% | viability [5] 104% | inhibition [6] 2.58% | RAM network inhibition [7] 3.17%

CCc1c(C)nc(SCC(=O)Nc2ccc(Br)cc2)[nH]c1=O
inactive: growth inhibition [1] -11.9% | growth inhibition [2] 0.39% | viability increase [3] 1.64% | viability [4] 98.3% | viability [5] 103% | inhibition [6] 1.89% | RAM network inhibition [7] 3.9%

COc1cccc(OCCCCSc2ncccn2)c1
inactive: growth inhibition [1] 0.33% | growth inhibition [2] 4.57% | viability increase [3] -2.94% | viability [4] 93.2% | viability [5] 90.2% | inhibition [6] -0.22% | RAM network inhibition [7] 4.14%

Cc1cc(C(C)(C)C)oc1C(=O)Nc1ccc(CC(=O)O)cc1
inactive: growth inhibition [1] -5.71% | growth inhibition [2] 6.31% | viability increase [3] 1.52% | viability [4] 100% | viability [5] 98.9% | inhibition [6] 1.31% | RAM network inhibition [7] 3.99%

COc1ccc(C2C(C(=O)NC(C)C)c3ccccc3C(=O)N2C)cc1OC (centres undefined)
inactive: growth inhibition [1] -12.9% | growth inhibition [2] -13.2% | viability increase [3] -0.58% | viability [4] 105% | viability [5] 101% | inhibition [6] 0.95% | RAM network inhibition [7] 5.34%

CCOc1ccc(C2N(c3ccc(OC)cc3)C(=O)C3CCCN32)cc1OC (centres undefined)
inactive: growth inhibition [1] -1.7% | growth inhibition [2] -0.11% | viability increase [3] -2.39% | viability [4] 98.7% | viability [5] 101% | inhibition [6] 1.57% | RAM network inhibition [7] 3%

CCCCC(=O)Nc1nc(C)c(C(C)=O)s1
inactive: growth inhibition [1] -13.3% | growth inhibition [2] -2.2% | viability increase [3] 0.48% | viability [4] 98.8% | viability [5] 88.7% | inhibition [6] 1.14% | RAM network inhibition [7] -1%

Cc1nc(Nc2nc3ccccc3o2)nc2c1CCC2
inactive: growth inhibition [1] 9.76% | growth inhibition [2] 16.7% | viability increase [3] -1.82% | viability [4] 77.7% | viability [5] 76% | inhibition [6] 0.225% | RAM network inhibition [7] -0.26%

O=C(COc1ccccc1)Nc1nnc(-c2ccccc2)o1
inactive: growth inhibition [1] -5.84% | growth inhibition [2] 4.22% | viability increase [3] 0.2% | viability [4] 104% | viability [5] 94.1% | inhibition [6] 1.29% | RAM network inhibition [7] -1.25%

Cc1ccc(-c2noc(CSc3nnnn3C3CCCCC3)n2)cc1
inactive: growth inhibition [1] -16.1% | growth inhibition [2] -13.6% | viability increase [3] -1.39% | viability [4] 89.8% | viability [5] 84% | inhibition [6] 0.525% | RAM network inhibition [7] 5.16%

Nc1c(C(=O)NCc2ccccc2)nnn1Cc1ccccc1
inactive: growth inhibition [1] -6.54% | growth inhibition [2] 4.1% | viability increase [3] 1.95% | viability [4] 99.8% | viability [5] 91.2% | inhibition [6] 1.02% | RAM network inhibition [7] 2.99%

O=C(CSCC(=O)NC1CC1)Nc1ccccc1
inactive: growth inhibition [1] -0.675% | growth inhibition [2] -11.9% | viability increase [3] -1.13% | viability [4] 98.2% | viability [5] 98.7% | inhibition [6] 0.03% | RAM network inhibition [7] -0.72%

O=C(Nc1ccccc1C1CC1)c1cccs1
inactive: growth inhibition [1] -10.4% | growth inhibition [2] -19.7% | viability increase [3] 1.09% | viability [4] 95% | viability [5] 96.9% | inhibition [6] 1.16% | RAM network inhibition [7] 0.36%

Cc1c(C(=O)NCc2ccco2)sc2nc(-c3ccccc3)cn12
inactive: growth inhibition [1] 3.59% | growth inhibition [2] 10.2% | viability increase [3] -4.77% | viability [4] 78.6% | viability [5] 67.3% | inhibition [6] 0.04% | RAM network inhibition [7] 2.7%

Cc1cc(C)n2nc(S(=O)(=O)NCCc3ccccc3)nc2n1
inactive: growth inhibition [1] -6.26% | growth inhibition [2] -8.79% | viability increase [3] -0.6% | viability [4] 111% | viability [5] 100% | inhibition [6] 2.72% | RAM network inhibition [7] 1.3%

COc1cc(C(=O)NCC(c2ccco2)N2CCCC2)ccc1OCc1c(C)noc1C (centres undefined)
inactive: growth inhibition [1] 0.045% | growth inhibition [2] -23.7% | viability increase [3] -4.73% | viability [4] 82.7% | viability [5] 83.8% | inhibition [6] 1.03% | RAM network inhibition [7] 3.83%

CCOc1ccc2[nH]c(C)c(CN3CCOCC3)c(=O)c2c1
inactive: growth inhibition [1] 0.82% | growth inhibition [2] -5.17% | viability increase [3] -1.13% | viability [4] 96.5% | viability [5] 99% | inhibition [6] 1.96% | RAM network inhibition [7] 2.56%
